We go through 6 compounds from ChEMBL document CHEMBL1131482 (J Med Chem, 1998).

SMILES strings stand for the structures. Active and inactive are the calls of the source. Where only a bound is given, the exact number is not on record here.

The subject of test [1] is Mus musculus. The experiment in a line: Licking latency was measured after 15 min treatment (at dose=25 mg/kg) by using mouse hot plate test (*P<0.01). The format is functional. In short, it runs like this: (§1)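 Male Swiss-Webster mice (22-28 g), 23 ± 1 °C, 12-h light/dark cycle, food and water ad libitum. Hot plate at 52.5 ± 0.1 °C with licking latency as read-out and 45 s cutoff. Mice with pre-drug latency below 12 or over 18 s were rejected. Compounds given sc, 5-12 mice per test. Significance was assessed by Dunnett's two-tailed test, P < 0.05.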

For test [2], the system named is Mus musculus. The test is described as follows: Licking latency was measured after 30 min treatment (at dose=10 mg/kg) by using mouse hot plate test. The test is classed as functional. In short, it runs like this: as §1
In test [3] the test system is Mus musculus. The test is described as follows: MAD: minimal dose able to induce a statistically significant increase of the pain threshold, done on mouse; sc. The test is classed as functional. In short, it runs like this:
(§2)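 Mouse hot plate test (52.5 ± 0.1 °C, 45 s cutoff) after sc dosing, in male Swiss-Webster mice. The value is the lowest dose giving a statistically significant rise in pain threshold. Dunnett's two-tailed test compared treated mice at maximum reaction time with pretest time, P < 0.05.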

For test [4], the system named is Mus musculus. The experiment in a line: Licking latency was measured before treatment (at dose=10 mg/kg) by using mouse hot plate test. The test is classed as functional. In short, it runs like this: as §1
Test [5] deals with Mus musculus. The test is described as follows: Licking latency was measured before treatment (at dose=25 mg/kg) by using mouse hot plate test. The format is functional. In short, it runs like this: as §1
The species named for test [6] is Mus musculus. The test is described as follows: Analgesic efficacy is expressed as percentage of that epibatidine, done on mouse. The format is functional.
The subject of test [7] is Mus musculus. The test is described as follows: Licking latency was measured after 45 min treatment (at dose=25 mg/kg) by using mouse hot plate test (*P<0.01). The test is classed as functional. In short, it runs like this: as §1
The test system of test [8] is Mus musculus. The experiment in a line: Licking latency was measured after 45 min treatment (at dose=15 mg/kg) by using mouse hot plate test (*P<0.01). The test is classed as functional. In short, it runs like this: as §1
Test [9] has as its system Mus musculus. The test is described as follows: Licking latency was measured after 45 min treatment (at dose=10 mg/kg) by using mouse hot plate test. The test is classed as functional. In short, it runs like this: as §1
Test [10] concerns Mus musculus. The experiment in a line: MNTD:Maximal nontoxic dose of the compound, done on mouse; sc. The format is functional. In short, it runs like this: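 Male Swiss-Webster mice dosed sc. The value is the highest dose causing no visible behavioural change (tremors, convulsions, hypomotility etc.), so that treated mice could not be told apart from untreated ones. Behaviour was scored by the Irwin method in groups of at least 10 animals.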

Test [11] has as its system Mus musculus. The experiment in a line: Licking latency was measured after 30 min treatment (at dose=25 mg/kg) by using mouse hot plate test (*P<0.01). The format is functional. In short, it runs like this: as §1
For test [12], the system named is Mus musculus. The test is described as follows: Licking latency was measured before treatment (at dose=15 mg/kg) by using mouse hot plate test. The format is functional. In short, it runs like this: as §1
Test [13] has as its system Mus musculus. The test is described as follows: Licking latency was measured after 30 min treatment (at dose=15 mg/kg) by using mouse hot plate test (*P<0.01). The format is functional. In short, it runs like this: as §1
The species entered for test [14] is Mus musculus. The test is described as follows: Analgesic efficacy is expressed as percentage of that morphine, done on mouse. The format is functional.
Test [15] deals with Mus musculus. The test is described as follows: Licking latency was measured after 15 min treatment (at dose=15 mg/kg) by using mouse hot plate test (*P<0.01). The test is classed as functional. In short, it runs like this: as §1
Test [16] concerns Mus musculus. The experiment in a line: Licking latency was measured after 15 min treatment (at dose=10 mg/kg) by using mouse hot plate test. The format is functional. In short, it runs like this:
as §1

Test [17] deals with Mus musculus. The test is described as follows: Licking latency was measured after 45 min treatment (at dose=25 mg/kg) by using mouse hot plate test. The format is functional. In short, it runs like this: as §1
For test [18], the system named is Mus musculus. The experiment in a line: Licking latency was measured after 15 min treatment (at dose=5 mg/kg) by using mouse hot plate test. The format is functional. In short, it runs like this:
as §1

The subject of test [19] is Mus musculus. The experiment in a line: Licking latency was measured after 30 min treatment (at dose=5 mg/kg) by using mouse hot plate test. The format is functional. In short, it runs like this: as §1
Test [20] deals with Mus musculus. The experiment in a line: Licking latency was measured after 15 min treatment (at dose=25 mg/kg) by using mouse hot plate test. The format is functional. In short, it runs like this:
as §1

Test [21] deals with Mus musculus. The test is described as follows: Licking latency was measured after 45 min treatment (at dose=5 mg/kg) by using mouse hot plate test. The format is functional. In short, it runs like this: as §1
Test [22] concerns Mus musculus. The experiment in a line: Licking latency was measured before treatment (at dose=5 mg/kg) by using mouse hot plate test. The format is functional. In short, it runs like this: (§3)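 Male Swiss-Webster mice (22-28 g), 23 ± 1 °C, 12-h light/dark cycle. Hot plate at 52.5 ± 0.1 °C. Mice with pre-drug licking latency below 12 s or over 18 s were rejected. Cutoff 45 s. Compound given sc; latency read before dosing and at 15, 30 and 45 min. 5-12 mice per test.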

The subject of test [23] is Mus musculus. The experiment in a line: Licking latency was measured after 30 min treatment (at dose=25 mg/kg) by using mouse hot plate test. The test is classed as functional. In short, it runs like this: as §1
Test [24] concerns Mus musculus. The experiment in a line: Licking latency was measured before treatment (at dose=50 mg/kg) by using mouse hot plate test. The test is classed as functional. In short, it runs like this: as §3
The subject of test [25] is Mus musculus. The experiment in a line: Licking latency was measured after 30 min treatment (at dose=50 mg/kg) by using mouse hot plate test. The format is functional. In short, it runs like this:
as §1

For test [26], the system named is Mus musculus. The experiment in a line: Licking latency was measured after 15 min treatment (at dose=50 mg/kg) by using mouse hot plate test. The test is classed as functional. In short, it runs like this:
as §1

The subject of test [27] is Mus musculus. The test is described as follows: MAD: minimal dose able to induce a statistically significant increase of the pain threshold, done on mouse; sc; IA = inactive. The test is classed as functional, organism-based. In short, it runs like this:
as §2

Test [28] deals with Mus musculus. The test is described as follows: Licking latency was measured after 45 min treatment (at dose=50 mg/kg) by using mouse hot plate test. The test is classed as functional. In short, it runs like this:
as §1

In the case of `Clc1ccc(N2C3CCC2CNC3)nn1`, the Licking latency was found to be 35.5 s with Mus musculus [1]; 15.4 s with Mus musculus [2]; 12.2 s in the test with Mus musculus [4]; 15 s with Mus musculus [5]; 26.4 s in the test on Mus musculus [7]; 20.6 s in the test on Mus musculus [8]. In addition, the Licking latency is reported as 17.4 s in the test on Mus musculus [9]; 34.8 s in the test with Mus musculus [11]; 15.3 s with Mus musculus [12]; 22.9 s with Mus musculus [13]; 23.2 s in the test on Mus musculus [15]; 17 s in the test on Mus musculus [16]. Besides, the MAD in the test with Mus musculus [3] turned out to be 15 mg/kg. Also, the “Analgesic efficacy compared to epibatidine” value in the test listed under Mus musculus [6] was 130%. In addition, the MNTD in the test with Mus musculus [10] is 30 mg/kg. In the test filed under Mus musculus [14], the “Analgesic efficacy compared to morphine” value came out at 107%.

`CSc1nc(Cl)cc(N2CC3CCC(C2)N3)n1`: the Licking latency with Mus musculus [17] is listed as 36.5 s; in the test on Mus musculus [18], 20.3 s; in the test on Mus musculus [5], 15.1 s; in the test with Mus musculus [19], 20.5 s; in the test with Mus musculus [20] it was 40.8 s; with Mus musculus [21], 18.7 s. Also, the Licking latency in the test on Mus musculus [22] was 14.7 s; in the test on Mus musculus [23], 43.8 s. Moreover, the MAD in the test with Mus musculus [3] was found to be 5 mg/kg. For the same compound, in the test listed under Mus musculus [6], the “Analgesic efficacy compared to epibatidine” value was found to be 182%. In addition, the MNTD with Mus musculus [10] was 30 mg/kg. In addition, in the test listed under Mus musculus [14], the “Analgesic efficacy compared to morphine” value is 149%.

On to `Clc1cccnc1N1CC2CCC(C1)N2`, for which the Licking latency in the test on Mus musculus [17] was 27.5 s; in the test with Mus musculus [18], 21.3 s; in the test with Mus musculus [5], 15.3 s; in the test with Mus musculus [19] it was 20.3 s; in the test on Mus musculus [20], 39.2 s; with Mus musculus [21] it was 18.3 s. The Licking latency came to 13.7 s in the test on Mus musculus [22] and 29.7 s in the test with Mus musculus [23]. Also, in the test with Mus musculus [3], the MAD came to 10 mg/kg. Moreover, the “Analgesic efficacy compared to epibatidine” value in the test filed under Mus musculus [6] was 151%. The MNTD in the test with Mus musculus [10] worked out at 40 mg/kg. For the same compound, in the test filed under Mus musculus [14], the “Analgesic efficacy compared to morphine” value amounted to 124%.

Consider `Clc1ccnc(N2CC3CCC(C2)N3)n1`, for which the Licking latency in the test on Mus musculus [2] was found to be 21.2 s; in the test on Mus musculus [18], 20.5 s; in the test on Mus musculus [4] it was 14.6 s; with Mus musculus [19], 17.8 s; in the test with Mus musculus [21] it was 15.6 s; with Mus musculus [9], 22.1 s. For the same compound, the Licking latency in the test on Mus musculus [22] came out at 15 s; in the test with Mus musculus [16] it was 26.3 s. Besides, the MAD in the test on Mus musculus [3] was determined as 5 mg/kg. For the same compound, the “Analgesic efficacy compared to epibatidine” value in the test filed under Mus musculus [6] was 75%. For the same compound, the MNTD in the test with Mus musculus [10] came out at 15 mg/kg. Besides, in the test listed under Mus musculus [14], the “Analgesic efficacy compared to morphine” value turned out to be 60%.

As for `Clc1ccc(N2C3CCC2CN(Cc2ccccc2)C3)nn1`, the Licking latency is 14.8 s with Mus musculus [24], 15.3 s in the test with Mus musculus [25], 17.2 s in the test with Mus musculus [26] and 17.6 s in the test with Mus musculus [28]. Besides, the MAD result in the test on Mus musculus [27] was “inactive”. The MNTD in the test on Mus musculus [10] was >50 mg/kg.

Take `CCC(=O)N1CC2CCC(C1)N2c1ccc(Cl)nn1`: the Licking latency was determined as 16.7 s with Mus musculus [2]; 14.6 s in the test on Mus musculus [24]; 15.8 s in the test on Mus musculus [4]; 13 s in the test on Mus musculus [25]; 17 s with Mus musculus [26]; 16.1 s in the test on Mus musculus [9]. The Licking latency worked out at 14 s in the test with Mus musculus [28] and 16 s in the test on Mus musculus [16]. In addition, the MAD entry in the test with Mus musculus [27] was “inactive”. The MNTD with Mus musculus [10] is >50 mg/kg.
